In ChEMBL document CHEMBL5154918, “Synthesis and Biological Characterization of a Series of 2-Sulfonamidebenzamides as Allosteric Modulators of MrgX1” (ACS Med Chem Lett, 2022):

Tests used:
[1] = Ratio of drug concentration in brain to plasma in Sprague-Dawley rat at 0.25 mg/kg measured after 15 mins; type: ADME, organism-based; details: brain and plasma
Outline: (§1)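 Brain sampled on Day 2 at 0.25 h, with matching plasma, after a 0.25 mg/kg IV cassette dose (5-in-1) in male Sprague–Dawley rats. Vehicle was DMSO:PEG400:EtOH:Saline (5:48:10:37). Kp is total brain/plasma concentration ratio.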

[2] = Plasma protein binding in mouse assessed as unbound fraction; type: ADME, cell-free; details: read-out: PPB
Outline: (§2)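 Equilibrium dialysis in human and mouse plasma; results expressed as […] fraction unbound.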

[3] = AUC in Sprague-Dawley rat at 0.25 mg/kg, iv bolus injection administered as cassette dose; type: ADME, organism-based; set-up: dose 0.25 mg/kg, route iv; details: in vivo
Outline: (§3)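 Male Sprague–Dawley rats, 5-in-1 cassette, 0.25 mg/kg IV of each test article in DMSO:PEG400:EtOH:Saline (5:48:10:37). Plasma sampled at 0.0833, 0.25, 0.5, 1, 3, 4, 8 and 24 h, plus Day 2 at 0.25 h post dose.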

[4] = biological target: T1, Mas-related G-protein coupled receptor member X1 (Homo sapiens, UniProt Q96LB2); assay: Positive allosteric modulator activity at human MRGPRX1 expressed in HEK293 cells in presence of BAM8-22 by Fluo4-dye based FLIPR assay; type: cell-based
T1 sequence (Q96LB2 whole entry): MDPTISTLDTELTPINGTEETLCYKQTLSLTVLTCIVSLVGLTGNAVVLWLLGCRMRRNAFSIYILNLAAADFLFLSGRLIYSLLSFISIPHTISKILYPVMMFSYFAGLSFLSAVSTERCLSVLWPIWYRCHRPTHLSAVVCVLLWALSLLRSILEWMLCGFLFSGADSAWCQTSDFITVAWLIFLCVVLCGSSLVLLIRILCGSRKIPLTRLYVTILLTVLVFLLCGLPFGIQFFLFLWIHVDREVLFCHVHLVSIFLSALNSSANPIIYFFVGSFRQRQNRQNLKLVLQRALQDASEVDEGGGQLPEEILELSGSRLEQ
Outline: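 HEK293 cells expressing MrgX1. Compounds tested in the presence of 10 nM BAM8-22. Emax normalized to control compound ML382; mean ± SEM of n = 2 experiments.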

[5] = Plasma protein binding in human assessed as unbound fraction; type: ADME, cell-free; details: read-out: PPB; outline: as §2
[6] = Drug concentration in Sprague-Dawley rat brain at 0.25 mg/kg measured up to 48.25 hrs; type: ADME, organism-based; details: read-out: Ct; outline: as §1
[7] = biological target: T1, Mas-related G-protein coupled receptor member X1; assay: Positive allosteric modulator activity at human MRGPRX1 expressed in HEK293 cells assessed as maximal efficacy at 5 uM in presence of BAM8-22 by Fluo4-dye based FLIPR assay relative to control; type: cell-based; details: filed as positive allosteric modulator
[8] = Volume of distribution at steady state in Sprague-Dawley rat at 0.25 mg/kg, iv bolus injection administered as cassette dose; type: ADME, organism-based; details: in vivo, read-out: Vdss; outline: as §3
Histamine H1 receptor = Histamine H1 receptor (Homo sapiens, UniProt P35367); assay: Binding affinity to H1 receptor (unknown origin)
Histamine H1 receptor, sequence (P35367 whole entry): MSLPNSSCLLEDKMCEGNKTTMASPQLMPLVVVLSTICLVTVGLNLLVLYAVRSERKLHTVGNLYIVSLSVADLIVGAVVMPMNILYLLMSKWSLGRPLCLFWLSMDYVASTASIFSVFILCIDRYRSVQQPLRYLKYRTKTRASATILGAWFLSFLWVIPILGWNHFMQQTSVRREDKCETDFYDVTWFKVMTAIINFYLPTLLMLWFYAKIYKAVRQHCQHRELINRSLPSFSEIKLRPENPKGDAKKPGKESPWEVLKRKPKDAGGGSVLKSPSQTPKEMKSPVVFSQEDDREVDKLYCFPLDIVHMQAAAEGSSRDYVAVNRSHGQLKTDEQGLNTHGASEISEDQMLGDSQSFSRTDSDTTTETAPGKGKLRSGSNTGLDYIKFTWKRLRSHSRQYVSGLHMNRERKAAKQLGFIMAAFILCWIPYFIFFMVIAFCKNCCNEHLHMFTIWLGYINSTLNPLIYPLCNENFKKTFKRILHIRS

[9] = Clearance in Sprague-Dawley rat at 0.25 mg/kg, iv bolus injection administered as cassette dose; type: ADME, organism-based; details: in vivo; outline: as §3
[10] = Microsomal stability in mouse liver microsomes assessed as intrinsic clearance; type: ADME, Microsome; details: read-out: CLH
Outline: (§4)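 Intrinsic clearance measured in human and mouse liver microsomes. Hepatic clearance predicted from it with the well-stirred organ CL model, binding terms excluded.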

[11] = Microsomal stability in human liver microsomes assessed as intrinsic clearance; type: ADME, Microsome; details: read-out: CLH; outline: as §4
[12] = Half life in Sprague-Dawley rat at 0.25 mg/kg, iv bolus injection administered as cassette dose; type: ADME, organism-based; details: in vivo; outline: as §3
[13] = Drug concentration in Sprague-Dawley rat plasma at 0.25 mg/kg measured up to 48.25 hrs; type: ADME, organism-based; outline: as §1
Translocator protein = Translocator protein (Homo sapiens, UniProt P30536); assay: Binding affinity to peripheral benzodiazepine receptor (unknown origin)
Translocator protein, sequence (P30536 whole entry): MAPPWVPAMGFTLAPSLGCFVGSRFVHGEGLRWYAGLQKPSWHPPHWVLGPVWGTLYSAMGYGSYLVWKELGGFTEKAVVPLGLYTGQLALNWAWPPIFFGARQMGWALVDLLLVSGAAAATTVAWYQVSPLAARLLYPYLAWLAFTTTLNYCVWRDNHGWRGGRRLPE

[14] = Cmax in mouse at 2 mg/kg, ip administered as discrete dose; type: ADME, organism-based; set-up: dose 2 mg/kg, route ip; details: in vivo
Outline: (§5)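 Discrete (single-compound) mouse PK, dosed IP at 2 mg/kg in 10% DMSO/10% cremophor EL/30% PEG400/50% water. Plasma and brain concentrations measured; brain:plasma ratio reported.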

[15] = AUC in mouse at 2 mg/kg, ip administered as discrete dose; type: ADME, organism-based; set-up: dose 2 mg/kg, route ip; details: in vivo; outline: as §5
D(1B) dopamine receptor = D(1B) dopamine receptor (Homo sapiens, UniProt P21918); assay: Binding affinity to D5 receptor (unknown origin)
D(1B) dopamine receptor, sequence (P21918 whole entry): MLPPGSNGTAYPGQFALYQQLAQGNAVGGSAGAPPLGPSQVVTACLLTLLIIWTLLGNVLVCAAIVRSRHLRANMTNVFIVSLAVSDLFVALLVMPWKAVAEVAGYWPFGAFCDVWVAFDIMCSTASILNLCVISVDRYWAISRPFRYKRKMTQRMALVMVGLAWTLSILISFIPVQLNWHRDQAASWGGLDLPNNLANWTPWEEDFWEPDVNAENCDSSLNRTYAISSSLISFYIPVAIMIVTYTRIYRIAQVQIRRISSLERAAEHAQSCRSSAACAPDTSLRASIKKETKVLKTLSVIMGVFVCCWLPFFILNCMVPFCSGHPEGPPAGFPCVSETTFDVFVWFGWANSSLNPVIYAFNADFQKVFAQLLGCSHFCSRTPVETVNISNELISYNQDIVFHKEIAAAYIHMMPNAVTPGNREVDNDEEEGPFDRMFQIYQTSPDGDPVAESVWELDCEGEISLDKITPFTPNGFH

[16] = Tmax in mouse at 2 mg/kg, ip administered as discrete dose; type: ADME, organism-based; details: in vivo; outline: as §5
[17] = Ratio of drug concentration in brain to plasma in mouse at 2 mg/kg, ip administered as discrete dose; type: ADME, organism-based; details: brain and plasma, read-out: BPR; outline: as §5
[18] = Half life in mouse at 2 mg/kg, ip administered as discrete dose; type: ADME, organism-based; details: in vivo; outline: as §5

| Kp at 0.25 h [1] | fraction unbound [2] | AUC [3] | EC50 [4] | fraction unbound [5] | concentration at 48.25 h [6] | Emax [7] | Vd [8] | Ki (Histamine H1 receptor) | clearance [9] | CLint scaled [10] | CLint scaled [11] | half-life [12] | concentration at 48.25 h [13] | SMILES | further results |
| --- | --- | --- | --- | --- | --- | --- | --- | --- | --- | --- | --- | --- | --- | --- | --- |
| 0.57 | 0.012 | 66.2 ng·h/mL | 69 nM | 0.003 | 35.1 ng/g | 106% | 1.2 L/kg | 1090 nM | 63.1 mL/min/kg | 1100 mL/min/kg | 114 mL/min/kg | 25.2 min | 61.5 ng/mL | CCOc1ccc(F)cc1NC(=O)c1cc(C)ccc1NS(=O)(=O)C1CC1 | – |
| 0.29 | 0.022 | 119 ng·h/mL | 14 nM | 0.004 | 23.6 ng/g | 82.2% | 0.52 L/kg | > 4000 nM | 36.7 mL/min/kg | 1660 mL/min/kg | 79.1 mL/min/kg | 28.8 min | 79.6 ng/mL | CCOc1ccc(F)cc1NC(=O)c1ccccc1NS(=O)(=O)C1CC1 | Ki (Translocator protein): 271 nM; Cmax [14]: 259 ng/mL; AUC [15]: 69 ng·h/mL; Ki (D(1B) dopamine receptor): > 4000 nM; Tmax [16]: 10.2 min; Kp [17]: 0.32; half-life [18]: 10.8 min |
